Reference: ChEMBL document CHEMBL1141140, “Antifungal agents. 11. N-substituted derivatives of 1-[(aryl)(4-aryl-1H-pyrrol-3-yl)methyl]-1H-imidazole: synthesis, anti-Candida activity, and QSAR studies” (2005)
Converted amounts (≈) assume the structure as drawn.

Assays:
Type in all cases: functional
Candida albicans [1] = test: Ratio of the in vitro minimal inhibitory to that of bifonazole against Candida albicans (MIC(compound)/MIC(bifonazole))
Summary of the method: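 Broth microdilution per NCCLS M27-A2 against 12 Candida albicans strains (AIDS oropharyngeal, HIV vulvovaginitis isolates, ATCC 24433 and 20891, lab strains 3153 and CA2). Inoculum ~10^4 cells/mL in RPMI 1640, pH 7.0; DMSO stocks 6.4 mg/mL, twofold dilutions 0.016–64 μg/mL; read at 24 h, 28 °C, no visible growth. Mean MIC over strains converted to μmol/mL, divided by bifonazole MIC.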

Candida albicans [2] = test: In vitro concentration causing 50% inhibition of Candida albicans with percentage of resistant strains %R = 41.6 (MIC > 64 ug/mL) at a range of 0.062-0.125 ug/mL
Candida albicans [3] = test: In vitro minimal inhibitory concentration against Candida albicans with percentage of resistant strains %R = 41.6 (MIC > 64 ug/mL) at a range of 0.062-0.125 ug/mL
Candida albicans [4] = test: In vitro concentration causing 90% inhibition of Candida albicans with percentage of resistant strains %R = 41.6 (MIC > 64 ug/mL) at a range of 0.062-0.125 ug/mL
Candida albicans [5] = test: In vitro minimal inhibitory concentration against Candida albicans with percentage of resistant strains %R = 0 (MIC > 64 ug/mL) at a range of 0.016-0.5 ug/mL
Candida albicans [6] = test: In vitro concentration causing 50% inhibition of Candida albicans with percentage of resistant strains %R = 0 (MIC > 64 ug/mL) at a range of 0.016-0.5 ug/mL
Candida albicans [7] = test: In vitro concentration causing 90% inhibition of Candida albicans with percentage of resistant strains %R = 0 (MIC > 64 ug/mL) at a range of 0.016-0.5 ug/mL
Candida albicans [8] = test: In vitro minimal inhibitory concentration against Candida albicans with percentage of resistant strains %R = 16.6 (MIC > 64 ug/mL) at a range of 0.5-4 ug/mL
Candida albicans [9] = test: In vitro concentration causing 50% inhibition of Candida albicans with percentage of resistant strains %R = 16.6 (MIC > 64 ug/mL) at a range of 0.5-4 ug/mL
Candida albicans [10] = test: In vitro concentration causing 90% inhibition of Candida albicans with percentage of resistant strains %R = 16.6 (MIC > 64 ug/mL) at a range of 0.5-4 ug/mL
Candida albicans [11] = test: In vitro minimal inhibitory concentration against Candida albicans with percentage of resistant strains %R = 33.33 (MIC > 64 ug/mL) at a range of 0.125-2 ug/mL
Candida albicans [12] = test: In vitro concentration causing 50% inhibition of Candida albicans with percentage of resistant strains %R = 33.33 (MIC > 64 ug/mL) at a range of 0.125-2 ug/mL
Candida albicans [13] = test: In vitro concentration causing 90% inhibition of Candida albicans with percentage of resistant strains %R = 33.33 (MIC > 64 ug/mL) at a range of 0.125-2 ug/mL
Candida albicans [14] = test: In vitro minimal inhibitory concentration against Candida albicans with percentage of resistant strains %R = 33.3 (MIC > 64 ug/mL) at a range of 0.065-4 ug/mL
Candida albicans [15] = test: In vitro concentration causing 50% inhibition of Candida albicans with percentage of resistant strains %R = 33.3 (MIC > 64 ug/mL) at a range of 0.065-4 ug/mL
Candida albicans [16] = test: In vitro concentration causing 90% inhibition of Candida albicans with percentage of resistant strains %R = 33.3 (MIC > 64 ug/mL) at a range of 0.065-4 ug/mL

Compound `Cn1cc(-c2ccccc2)c(C(c2ccc3ccccc3c2)n2ccnc2)c1` (stereo unspecified) has a Ratio (Candida albicans [1]) of 63.
Work on `COc1ccc(C(Cc2ccc([N+](=O)[O-])cc2)n2ccnc2)cc1` (stereo unspecified) yielded a Ratio (Candida albicans [1]) of 17.
`Cn1cc(-c2ccc(Cl)cc2)c(C(c2ccccc2)n2ccnc2)c1` (stereo unspecified) gave an MIC50 (Candida albicans [2]) of 0.062 µg/mL (≈ 0.178 µM), an MIC (Candida albicans [3]) of 0.097 µg/mL (≈ 0.279 µM) and an MIC90 (Candida albicans [4]) of 0.125 µg/mL (≈ 0.359 µM). The Ratio (Candida albicans [1]) was 0.025.
Work on `CCCn1cc(-c2ccc(Cl)cc2)c(C(c2ccccc2)n2ccnc2)c1` (stereo unspecified) yielded an MIC (Candida albicans [5]) of 0.096 µg/mL (≈ 0.255 µM), an MIC50 (Candida albicans [6]) of 0.016 µg/mL (≈ 0.0426 µM) and an MIC90 (Candida albicans [7]) of 0.032 µg/mL (≈ 0.0851 µM). The Ratio (Candida albicans [1]) was 0.023.
Work on `COC(=O)/C=C/n1cc(-c2ccc(Cl)cc2)c(C(c2ccccc2)n2ccnc2)c1` (stereo unspecified) yielded an MIC (Candida albicans [8]) of 1.62 µg/mL (≈ 3.88 µM), an MIC50 (Candida albicans [9]) of 2 µg/mL (≈ 4.79 µM) and an MIC90 (Candida albicans [10]) of 4 µg/mL (≈ 9.57 µM). The Ratio (Candida albicans [1]) was 0.34.
For `C=CCn1cc(-c2ccc(Cl)cc2)c(C(c2ccccc2)n2ccnc2)c1` (stereo unspecified), the MIC (Candida albicans [5]) was 0.082 µg/mL (≈ 0.219 µM), the MIC50 (Candida albicans [6]) was 0.016 µg/mL (≈ 0.0428 µM) and the MIC90 (Candida albicans [7]) was 0.25 µg/mL (≈ 0.669 µM). The Ratio (Candida albicans [1]) was 0.019.
`CC(Cc1ccc(Cl)cc1Cl)n1ccnc1.COc1ccccc1` (stereo unspecified) showed a Ratio (Candida albicans [1]) of 1.
`CSc1ccc(-c2c[nH]cc2C(c2ccc(Cl)cc2Cl)n2ccnc2)cc1` (stereo unspecified) was tested, and the Ratio (Candida albicans [1]) was 2.8.
`c1ccc(C(c2ccc(-n3cccc3)cc2)n2ccnc2)cc1` (stereo unspecified) was tested, and the Ratio (Candida albicans [1]) was 6.8.
`Clc1ccc(-n2ccc(C(c3ccccc3)n3ccnc3)c2)cc1` (stereo unspecified) gave a Ratio (Candida albicans [1]) of 0.7.
Compound `Cc1ccc(C(c2ccn(-c3ccccc3)c2)n2ccnc2)cc1` (stereo unspecified) has a Ratio (Candida albicans [1]) of 1.2.
Work on `Clc1ccc(C(c2c[nH]cc2-c2ccc(-n3cccc3)cc2)n2ccnc2)c(Cl)c1` (stereo unspecified) yielded a Ratio (Candida albicans [1]) of 1.3.
`Cc1ccc(C(c2ccn(-c3ccc(F)cc3)c2)n2ccnc2)cc1` (stereo unspecified) showed a Ratio (Candida albicans [1]) of 3.1.
`Fc1ccc(C(c2ccn(-c3ccc(Cl)cc3)c2)n2ccnc2)cc1` (stereo unspecified) gave a Ratio (Candida albicans [1]) of 2.8.
In the case of `C=Cn1cc(-c2ccc(Cl)cc2)c(C(c2ccccc2)n2ccnc2)c1` (stereo unspecified), the MIC (Candida albicans [5]) is reported as 0.125 µg/mL (≈ 0.347 µM), the MIC50 (Candida albicans [6]) is reported as 0.032 µg/mL (≈ 0.0889 µM) and the MIC90 (Candida albicans [7]) is reported as 0.25 µg/mL (≈ 0.695 µM). The Ratio (Candida albicans [1]) was 0.031.
Compound `C=CCn1cc(-c2ccc(Cl)cc2)c(C(c2ccc(Cl)cc2Cl)n2ccnc2)c1` (stereo unspecified) has an MIC (Candida albicans [11]) of 0.73 µg/mL (≈ 1.65 µM), an MIC50 (Candida albicans [12]) of 0.5 µg/mL (≈ 1.13 µM) and an MIC90 (Candida albicans [13]) of 2 µg/mL (≈ 4.52 µM). It also gave a Ratio (Candida albicans [1]) of 0.15.
`COc1ccc(C(Cc2ccccc2Cl)n2ccnc2)cc1` (stereo unspecified) gave a Ratio (Candida albicans [1]) of 63.
`Fc1ccc(-n2ccc(C(c3ccc(Cl)cc3)n3ccnc3)c2)cc1` (stereo unspecified) gave a Ratio (Candida albicans [1]) of 2.7.
For `Cn1cc(-c2ccccc2)c(C(c2cccc3ccccc23)n2ccnc2)c1` (stereo unspecified), the Ratio (Candida albicans [1]) was 6.
Work on `COc1ccc(C(Cc2cccc(-n3cccc3)c2)n2ccnc2)cc1` (stereo unspecified) yielded a Ratio (Candida albicans [1]) of 45.
With `Nc1ccc(-c2c[nH]cc2C(c2ccc(Cl)cc2Cl)n2ccnc2)cc1` (stereo unspecified) the Ratio (Candida albicans [1]) was 28.
`Clc1ccc(-c2c[nH]cc2C(c2ccccc2)n2ccnc2)cc1` (stereo unspecified) gave an MIC (Candida albicans [14]) of 2.5 µg/mL (≈ 7.49 µM), an MIC50 (Candida albicans [15]) of 0.125 µg/mL (≈ 0.374 µM) and an MIC90 (Candida albicans [16]) of 4 µg/mL (≈ 12 µM). The Ratio (Candida albicans [1]) was 0.66.
`c1ccc(-c2c[nH]cc2C(c2cccc3ccccc23)n2ccnc2)cc1` (stereo unspecified) showed a Ratio (Candida albicans [1]) of 1.7.
For `CC(Cc1ccc(N)cc1)n1ccnc1.COc1ccccc1` (stereo unspecified), the Ratio (Candida albicans [1]) was 1.4.
`COc1ccc(C(Cc2ccc(F)cc2)n2ccnc2)cc1` (stereo unspecified) was tested, and the Ratio (Candida albicans [1]) was 23.
